From PMC5175369 (Nucleic Acids Research, 2016)
“And” between values parts separate entries of the source, which are not always exact repeats. Equal values may be shown once. Marks after values point to notes of the source that are not given here.

How the values were obtained:
mouse eIF4E = details: 20°C, cited from earlier work; for ΔG°: Gibbs free energy of binding; for KAS (cap–eIF4E): equilibrium association constant, mouse eIF4E
[1] = tested on: rabbit reticulocyte lysates (RRLs); test: Translation efficiency of capped luciferase mRNA in RRL; assay type: biochemical; details: for relative cap-dependent translation efficiency: ApppG-capped mRNA translation subtracted before normalization to m^7GpppG; for relative translation efficiency: luciferase mRNA capped with the analog, normalized to m^7GpppG-capped mRNA
Summary of the method: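 Capped, polyadenylated luciferase mRNAs were made with SP6 polymerase from a PCR template, then DNase-treated and purified. Flexi RRL (40% lysate, 0.01 mM amino acids, 1 mM Mg acetate, 190 mM K acetate) was preincubated 60 min at 30°C, then translated 60 min at 30°C with four mRNA concentrations. Luminescence versus mRNA was linearly fitted and normalized to m7GpppG-capped mRNA, optionally after subtracting ApppG-capped mRNA. Means are from 2–3 repeats of each of two mRNA syntheses.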

S. pombe Dcp1/2 complex = test: Decapping assay of short capped transcripts with SpDcp1/2; assay type: biochemical, Schizosaccharomyces pombe; details: 34 nt RNA capped with the analog, SpDcp1/2 complex, 30°C
Summary of the method: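 Short 34-nt capped RNAs were transcribed with […] from EcoRI-linearized pSP-luc+. NTPs were 0.1 mM final and cap dinucleotide 0.5 mM final, for 45 min at 37°C, then DNase-treated and column-purified. 20 ng RNA was digested with 50 or 200 nM S. pombe Dcp1/2 in 10 mM Hepes pH 7.5, 100 mM KOAc, 2 mM Mg(OAc)2, 2 mM DTT at 30°C. No-enzyme controls were run. Products were separated on 15% PAGE/7 M urea with SYBR Gold. Decapping % is upper-band loss over upper plus lower bands, mean ± SD of two experiments.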

mammalian cells = details: mRNA capped with the analog; cited from earlier work

Compound	ΔG° (mouse eIF4E)	KAS (cap–eIF4E) (mouse eIF4E)	relative cap-dependent translation efficiency [1]	relative translation efficiency [1]	Decapping % 5 min (S. pombe Dcp1/2 complex) [%]	Decapping % 15 min (S. pombe Dcp1/2 complex) [%]	Decapping % 30 min (S. pombe Dcp1/2 complex) [%]	mRNA half-life (mammalian cells) [min]
COC1C(O)[C@@H](COP(=O)(O)OP(=O)([S-])OP(=O)(O)OP(=O)(O)OC[C@H]2O[C@@H](n3cnc4c(=O)[nH]c(N)nc43)C(O)C2O)O[C@H]1n1c[n+](C)c2c(O)nc(N)nc21 (mixture of isomers) [m2^7,2′-OGppSppG D1D2, m2^7,2′-OGppSppG]	−11.33 ± 0.02^c kcal·mol^−1	282 ± 12^c μM^−1	2.80 ± 0.83	2.51 ± 0.59	57.9 ± 14.6	65.6 ± 18.0	71.6 ± 17.2	–
CO[C@@H]1[C@H](O)[C@@H](COP(=O)([O-])OP(O)(=S)OP(=O)(O)OC[C@H]2O[C@@H](n3cnc4c(=O)[nH]c(N)nc43)[C@H](O)[C@@H]2O)O[C@H]1[n+]1cn(C)c2c(=O)[nH]c(N)nc21 (single isomer, unassigned) [m2^7,2′-OGppSpG D1, m2^7,2′-OGppSpG]	−10.23 ± 0.02^a kcal·mol^−1	43.1 ± 1.4 μM^−1 and 43.1 ± 1.4^a μM^−1	2.27 ± 0.10	2.07 ± 0.18	47.5 ± 9.0	56.1 ± 11.5	60.9 ± 12.1	185 ± 20
CO[C@@H]1[C@H](O)[C@@H](COP(=O)([O-])OP(O)(=S)OP(=O)(O)OC[C@H]2O[C@@H](n3cnc4c(=O)[nH]c(N)nc43)[C@H](O)[C@@H]2O)O[C@H]1[n+]1cn(C)c2c(=O)[nH]c(N)nc21 (single isomer, unassigned) [m2^7,2′-OGppSpG D2, m2^7,2′-OGppSpG]	−9.77 ± 0.07^a kcal·mol^−1	19.3 ± 2.2^a μM^−1	2.83 ± 0.26	2.54 ± 0.66	47.3 ± 10.6	51.4 ± 15.6	57.4 ± 10.7	257 ± 4
Nc1nc2c(ncn2[C@@H]2O[C@H](COP(=O)(O)OP(=O)(O)OP(=O)(O)OC[C@H]3O[C@@H](n4cnc5c(N)ncnc54)[C@H](O)[C@@H]3O)[C@@H](O)[C@H]2O)c(=O)[nH]1 [ApppG]	–	–	0.00	0.16 ± 0.04	–	–	–	–
CO[C@@H]1[C@H](O)[C@@H](COP(=O)(O)OP(=O)([O-])OP(=O)(O)OC[C@H]2O[C@@H](n3cnc4c(=O)[nH]c(N)nc43)[C@H](O)[C@@H]2O)O[C@H]1n1c[n+](C)c2c(O)nc(N)nc21 [m2^7,2′-OGpppG]	−9.42 ± 0.02^b kcal·mol^−1	–	1.96 ± 0.43	1.81 ± 0.32	68.9 ± 0.4	78.6 ± 2.4	79.7 ± 7.5	155 ± 9
CO[C@@H]1[C@H](O)[C@@H](COP(=O)(O)OP(=O)([O-])OP(=O)(O)OP(=O)(O)OC[C@H]2O[C@@H](n3cnc4c(=O)[nH]c(N)nc43)[C@H](O)[C@@H]2O)O[C@H]1n1c[n+](C)c2c(O)nc(N)nc21 [m2^7,2′-OGppppG]	−10.73 ± 0.04^b kcal·mol^−1	99.8 ± 6.0^b μM^−1	1.94 ± 0.56	1.79 ± 0.43	73.4 ± 7.6	78.4 ± 9.4	82.9 ± 11.3	–
CO[C@H]1[C@@H](O)[C@H]([n+]2cn(C)c3c(=O)[nH]c(N)nc32)O[C@@H]1COP(=O)([O-])OP(=O)(O)OP(=O)(O)OC[C@H]1O[C@@H](n2cnc3c(=O)[nH]c(N)nc32)[C@H](O)[C@@H]1O [m2^7,3′-OGpppG]	−9.40 ± 0.02^a kcal·mol^−1	10.2 ± 0.3^a μM^−1	1.99 ± 0.81	1.83 ± 0.64	–	–	–	–
C[n+]1cn(C2OC(COP(=O)(O)OP(=O)(O)OP(=O)(O)OP(=O)(O)OP(=O)(O)OCC3OC(n4cnc5c(=O)[nH]c(N)nc54)C(O)C3O)C(O)C2O)c2nc(N)[nH]c(=O)c21 (stereo not drawn) [m^7Gp5G]	−11.71 ± 0.06^b kcal·mol^−1	543 ± 55^b μM^−1	–	–	–	–	–	–
Cn1c[n+]([C@@H]2O[C@H](COP(=O)(O)OP(=O)([O-])OP(=O)(O)OC[C@H]3O[C@@H](n4cnc5c(=O)[nH]c(N)nc54)[C@H](O)[C@@H]3O)[C@@H](O)[C@H]2O)c2nc(N)[nH]c(=O)c21 [m^7GpppG]	−9.35 ± 0.03^a kcal·mol^−1	9.4 ± 0.4 μM^−1 and 9.4 ± 0.4^a μM^−1	1	1	–	–	–	–
m2^7,2′-OGpppSpG [m2^7,2′-OGpppSpG D1D2]	−10.99 ± 0.01^c kcal·mol^−1	158 ± 2^c μM^−1	–	–	72.7 ± 1.9	78.3 ± 1.0	79.5 ± 3.5	–
